Laboratory results taken from ChEMBL document CHEMBL1949538, “Hybrids of privileged structures benzothiazoles and pyrrolo[2,1-c] [1,4]benzodiazepin-5-one, and diversity-oriented synthesis of benzothiazoles” (Eur J Med Chem, 2012).

Legend:
Type in all cases: functional, cell-based
[1] = system: Jurkat; test: Cytotoxicity against human Jurkat cells after 2 days by MTT assay; settings: 48 h
Summary of the method: (§1)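 Leukemia lines (HL-60, THP-1, U-937, Jurkat) grown in RPMI-1640, A-549 in DMEM, both with 10% heat-inactivated FCS at 37 °C, 5% CO2. Cells seeded at 2 × 10⁴/well, dosed after 24 h and read 2 days later. MTT (5 mg/mL stock) added for 4 h at 37 °C, formazan dissolved in DMSO, read at 570 nm. Five replicates; IC50 from linear regression.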

[2] = system: U-937; test: Cytotoxicity against human U937 cells after 2 days by MTT assay; settings: U-937, 48 h; summary of the method: as §1
[3] = system: HL-60; test: Cytotoxicity against human HL60 cells after 2 days by MTT assay; settings: HL-60, 48 h; summary of the method: as §1
[4] = system: THP-1; test: Cytotoxicity against human THP1 cells after 2 days by MTT assay; settings: THP-1, 48 h; summary of the method: as §1
[5] = system: A549; test: Cytotoxicity against human A549 cells after 2 days by MTT assay; settings: A549, 48 h; summary of the method: as §1

Compound | IC50 [1] | IC50 [2] | IC50 [3] | IC50 [4] | IC50 [5]
COc1ccc2nc(-c3ccc(NC(=O)C4CC4)cc3)sc2c1 | > 50 µM | > 50 µM | > 50 µM | > 50 µM | > 50 µM
COc1ccc2nc(-c3ccc(NC(=O)NCc4ccccc4)cc3)sc2c1 | > 50 µM | > 50 µM | > 50 µM | > 50 µM | > 50 µM
CC[C@@]1(O)C(=O)OCc2c1cc1n(c2=O)Cc2cc3ccccc3nc2-1 [CAMPTOTHECIN] | 0.026 µM | 1.98 µM | 0.6 µM | 0.071 µM | 0.008 µM
COc1ccc2nc(-c3ccc(N=C(NC4CCCCC4)NC4CCCCC4)cc3)sc2c1 | 2.23 µM |  | 7.15 µM | 3.1 µM | 3.23 µM
CC1(C)O[C@H]2O[C@H]([C@H]3COC(C)(C)O3)[C@H](OCc3ccc(-c4nc5ccc(F)cc5s4)cc3)[C@H]2O1 | > 50 µM | > 50 µM | > 50 µM | > 50 µM | > 50 µM
O=C1c2ccc(-c3nc4ccc(F)cc4s3)cc2N=C[C@@H]2CCCN12 | 6.58 µM | 3.44 µM | 4.13 µM | 0.49 µM | 
COc1cc2nc(-c3cccc(N)c3C)sc2c(OC)c1OC | 9.75 µM |  | 5.63 µM | 3.56 µM | 4.56 µM
COc1cc([C@@H]2c3cc4c(cc3[C@@H](O[C@@H]3O[C@@H]5CO[C@@H](C)O[C@H]5[C@H](O)[C@H]3O)[C@H]3COC(=O)[C@H]23)OCO4)cc(OC)c1O [ETOPOSIDE] | 5.35 µM | 17.9 µM |  |  | 
COc1ccc2nc(-c3ccc4c(c3)N=C[C@@H]3CCCN3C4=O)sc2c1 | 11.3 µM | 6.03 µM | 6.39 µM | 2.14 µM | 
COc1ccc2nc(-c3ccc(N)cc3)sc2c1 | > 50 µM | > 50 µM | > 50 µM | > 50 µM | > 50 µM
O=C1c2ccc(-c3nc4ccccc4s3)cc2N=C[C@@H]2CCCN12 | 9.43 µM | 5.41 µM | 7.27 µM | 3.09 µM | 
Cc1ccc(-c2nc3ccccc3s2)cc1N | > 50 µM | > 50 µM | > 50 µM | > 50 µM | > 50 µM
Cc1ccc(-c2nc3ccc(F)cc3s2)cc1N | > 50 µM | > 50 µM | > 50 µM | > 50 µM | > 50 µM
CC1(C)O[C@H]2O[C@H]([C@H](O)CO)[C@H](OCc3ccc(-c4nc5ccc(F)cc5s4)cc3)[C@H]2O1 | 3.2 µM |  | 22.3 µM | 3 µM | 5.01 µM
COc1ccc2nc(-c3ccc(C)c(N)c3)sc2c1 | > 50 µM | > 50 µM | > 50 µM | > 50 µM | > 50 µM
